Published values pooled from the literature.
Each line is one published result; the experiments were not run side by side.
Target: Serine/threonine-protein kinase Nek1 (NEK1, Homo sapiens, UniProt Q96PY6)
Residues used in one study (Q96PY6 1-1258): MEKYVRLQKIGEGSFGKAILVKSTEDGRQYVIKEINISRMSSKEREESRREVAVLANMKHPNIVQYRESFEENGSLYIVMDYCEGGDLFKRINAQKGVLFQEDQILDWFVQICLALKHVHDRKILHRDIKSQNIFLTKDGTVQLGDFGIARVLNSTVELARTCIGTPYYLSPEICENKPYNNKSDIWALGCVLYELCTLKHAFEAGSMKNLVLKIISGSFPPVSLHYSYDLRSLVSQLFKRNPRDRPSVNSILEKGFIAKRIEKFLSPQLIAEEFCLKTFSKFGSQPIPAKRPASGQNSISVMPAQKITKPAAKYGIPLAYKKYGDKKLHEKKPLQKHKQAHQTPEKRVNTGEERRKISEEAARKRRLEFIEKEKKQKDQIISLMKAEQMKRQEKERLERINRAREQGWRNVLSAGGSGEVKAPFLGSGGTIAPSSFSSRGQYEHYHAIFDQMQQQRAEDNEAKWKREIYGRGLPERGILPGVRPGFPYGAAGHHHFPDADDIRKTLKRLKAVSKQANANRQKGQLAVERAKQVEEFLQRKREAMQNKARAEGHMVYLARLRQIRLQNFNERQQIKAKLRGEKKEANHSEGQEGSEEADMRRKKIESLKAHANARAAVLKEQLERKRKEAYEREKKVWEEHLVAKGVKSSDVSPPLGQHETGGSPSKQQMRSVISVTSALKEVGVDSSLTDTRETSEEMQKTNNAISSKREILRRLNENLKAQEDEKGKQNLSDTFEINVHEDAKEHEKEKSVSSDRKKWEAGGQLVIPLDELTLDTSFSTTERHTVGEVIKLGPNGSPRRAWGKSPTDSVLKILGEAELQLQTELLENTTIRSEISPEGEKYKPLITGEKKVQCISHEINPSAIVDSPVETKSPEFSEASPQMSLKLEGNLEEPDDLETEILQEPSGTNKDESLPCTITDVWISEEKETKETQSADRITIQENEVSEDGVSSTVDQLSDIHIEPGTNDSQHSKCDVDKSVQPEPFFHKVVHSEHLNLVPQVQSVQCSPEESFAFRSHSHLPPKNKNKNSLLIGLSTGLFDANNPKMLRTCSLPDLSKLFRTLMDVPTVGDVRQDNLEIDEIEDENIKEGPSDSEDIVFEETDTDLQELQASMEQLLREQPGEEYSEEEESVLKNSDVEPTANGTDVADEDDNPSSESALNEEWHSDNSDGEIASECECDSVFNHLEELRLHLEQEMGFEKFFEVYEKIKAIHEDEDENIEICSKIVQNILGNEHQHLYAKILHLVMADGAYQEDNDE

CO[C@@H]1[C@H](N(C)C(=O)c2ccccc2)C[C@H]2O[C@]1(C)n1c3ccccc3c3c4c(c5c6ccccc6n2c5c31)C(=O)NC4
inhibition (enzyme activity, inhibitor; 1 µM): 0%

COc1ccc2[nH]c3c4[nH]c5ccc(OC)cc5c4c4c(c3c2c1)C(=O)NC4=O
remaining binding (binding; 1 µM): 100%

CC#CC(=O)N1CCC[C@H]1c1nc(-c2ccc(C(=O)Nc3ccccn3)cc2)c2c(N)nccn12
inhibition (enzyme activity, inhibitor; 1 µM): 8%

CCCCC(=O)Nc1ccc(-c2ccc3ncn(CCC)c(=O)c3c2)cn1
remaining binding (binding, competition with immobilised ligand; 0.5 µM): 95%

C1=C/COCc2cc(ccc2OCCN2CCCC2)Nc2nccc(n2)-c2cccc(c2)COC/1
remaining binding (binding; 0.1 µM): 98%

C#Cc1cc(-c2cc(Nc3nc(N[C@@H](C)c4ccc(F)cn4)ncc3Cl)n[nH]2)ccc1C=O
inhibition (enzyme activity, inhibitor; 0.2 µM): 70.2%

Cc1cc(O)c(-c2ccc([C@@H](C)CN(C)C)cc2)c2c1[nH]c(=O)c1sccc12
inhibition (enzyme activity, inhibitor; 0.1 µM): -3.68%

C[C@H]1CC[C@H](n2c3cnccc3c3cnc(Nc4ccc5c(n4)CCN(C(=O)CO)C5)nc32)CC1
remaining signal (cell-free assay; 1 µM): 85%

COc1ccc2oc(-c3ccc4nc(N)oc4c3)c/c(=N\c3ccccc3NC(=O)CCN)c2c1
remaining binding (binding; 1 µM): 108%
